Data set [1] is described as follows: Intrinsic clearance in human liver microsomes assessed per mg of protein. The data set is classed as ADME, Microsome. The gist of the method: (§1)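 Intrinsic metabolic clearance in liver microsomes, expressed as µL/min/mg protein.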
For orientation: Liver microsomes are vesicles of endoplasmic reticulum, rich in cytochrome P450 enzymes.

Data set [2] in a line: Apparent permeability from apical to basolateral side in dog RRCK cells. The data set is classed as ADME, cell-based, Canis lupus familiaris, MDCKII-LE. The note with it: MDCK. The method in brief: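 Passive permeability measured in RRCK cells as Papp A→B, in units of 10^-6 cm/s.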
Another data set has as its target T1, CYP1A2 (Homo sapiens, UniProt P05177).
T1 sequence (P05177 whole entry): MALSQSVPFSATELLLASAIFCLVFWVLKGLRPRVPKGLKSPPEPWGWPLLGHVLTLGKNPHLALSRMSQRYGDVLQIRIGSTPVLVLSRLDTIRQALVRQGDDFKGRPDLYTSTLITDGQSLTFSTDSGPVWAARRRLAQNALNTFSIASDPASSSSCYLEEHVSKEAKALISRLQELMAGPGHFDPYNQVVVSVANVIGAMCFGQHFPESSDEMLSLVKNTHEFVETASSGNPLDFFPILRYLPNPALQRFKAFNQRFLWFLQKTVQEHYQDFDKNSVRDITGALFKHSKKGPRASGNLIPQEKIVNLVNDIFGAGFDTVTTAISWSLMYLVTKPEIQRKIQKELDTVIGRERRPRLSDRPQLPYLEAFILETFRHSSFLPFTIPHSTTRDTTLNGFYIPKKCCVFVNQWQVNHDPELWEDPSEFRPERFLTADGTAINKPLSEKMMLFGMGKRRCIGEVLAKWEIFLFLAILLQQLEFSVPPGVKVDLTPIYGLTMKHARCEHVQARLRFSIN
As to the kind of experiment: Inhibition of CYP1A2 at 3 uM. The data set is classed as ADME.

Data set [3] has as its target T2, Soluble guanylate cyclase (Homo sapiens) (UniProt Q02153+O75343+P33402+Q02108). Kind of data set: Activation of human soluble guanylate cyclase assessed as production of cGMP in presence of nitric oxide donor, SIN-1 by LC-MS enzyme assay. The data set is classed as protein-complex assay.
Data set [4] can be described thus: Octanol-buffer partition coefficient, log D of the compound at pH 7.4. The data set is classed as physicochemical. The gist of the method: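 LogD measured by partition between octanol and pH 7.4 buffer.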
Data set [5] deals with T2, Soluble guanylate cyclase (Homo sapiens). As to the kind of experiment: Activation of human soluble guanylate cyclase assessed as production of cGMP in presence of nitric oxide donor, SIN-1 by FP assay. The format is protein-complex assay. The gist of the method: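 Purified human sGC with the NO donor SIN-1 present. Enzyme converts GTP to cGMP, and the cGMP binds a cGMP-specific antibody included in the reactions. Read-out is fluorescence polarization.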

A short description of data set [6]: Apparent permeability of the compound by PAMPA assay. The data set is classed as ADME. The method in brief: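 Passive permeability from a PAMPA screen, as Papp in units of 10^-6 cm/s.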
In general terms: In PAMPA a lipid-coated filter parts donor from acceptor wells.

The nature of data set [7]: Activation of soluble guanylate cyclase in Sprague-Dawley rat thoracic aorta rings assessed as inhibition of noradrenaline-evoked vasoconstriction in presence of nitric oxide donor, DETA-NO.
A short description of data set [8]: Oral bioavailability in rat at 2 mg/kg. The settings on record: in vivo. The data set is classed as ADME, organism-based. The method in brief: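 Rats dosed orally at 2 mg/kg. Bioavailability determined after oral dosing, with a 2 mg/kg iv arm for reference.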
A short description of data set [9]: Half life in rat at 2 mg/kg, iv. The data set is classed as ADME, organism-based. On the set-up: dose 2 mg/kg, route intravenous. The settings on record: in vivo. The gist of the method:
(§2)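 Rats dosed iv at 2 mg/kg. Clearance, volume of distribution at steady state and half-life derived after iv dosing.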

A short description of data set [10]: Volume of distribution at steady state in rat at 2 mg/kg, iv. The data set is classed as ADME, organism-based. Also on record: dose 2 mg/kg, route intravenous. The settings on record: in vivo, read-out: Vdss. The method in brief: as §2
A short description of data set [11]: Activation of soluble guanylate cyclase in Sprague-Dawley rat thoracic aorta rings assessed as […] in presence of nitric oxide donor, DETA-NO. The data set is classed as tissue-based.
A short description of data set [12]: Clearance in rat at 2 mg/kg, iv. Also on record: dose 2 mg/kg, route intravenous. The note with it: in vivo. The data set is classed as ADME, organism-based. The method in brief: as §2
Data set [13] in a line: Intrinsic clearance in rat liver microsomes assessed per mg of protein. The format is ADME, Microsome. The method in brief: as §1
Data set [14] has as its target Voltage-gated inwardly rectifying potassium channel KCNH2 (Homo sapiens, UniProt Q12809). Kind of data set: Inhibition of human ERG.

Bounds are passed on as bounds.

Voltage-gated inwardly rectifying potassium channel KCNH2, sequence (Q12809 whole entry): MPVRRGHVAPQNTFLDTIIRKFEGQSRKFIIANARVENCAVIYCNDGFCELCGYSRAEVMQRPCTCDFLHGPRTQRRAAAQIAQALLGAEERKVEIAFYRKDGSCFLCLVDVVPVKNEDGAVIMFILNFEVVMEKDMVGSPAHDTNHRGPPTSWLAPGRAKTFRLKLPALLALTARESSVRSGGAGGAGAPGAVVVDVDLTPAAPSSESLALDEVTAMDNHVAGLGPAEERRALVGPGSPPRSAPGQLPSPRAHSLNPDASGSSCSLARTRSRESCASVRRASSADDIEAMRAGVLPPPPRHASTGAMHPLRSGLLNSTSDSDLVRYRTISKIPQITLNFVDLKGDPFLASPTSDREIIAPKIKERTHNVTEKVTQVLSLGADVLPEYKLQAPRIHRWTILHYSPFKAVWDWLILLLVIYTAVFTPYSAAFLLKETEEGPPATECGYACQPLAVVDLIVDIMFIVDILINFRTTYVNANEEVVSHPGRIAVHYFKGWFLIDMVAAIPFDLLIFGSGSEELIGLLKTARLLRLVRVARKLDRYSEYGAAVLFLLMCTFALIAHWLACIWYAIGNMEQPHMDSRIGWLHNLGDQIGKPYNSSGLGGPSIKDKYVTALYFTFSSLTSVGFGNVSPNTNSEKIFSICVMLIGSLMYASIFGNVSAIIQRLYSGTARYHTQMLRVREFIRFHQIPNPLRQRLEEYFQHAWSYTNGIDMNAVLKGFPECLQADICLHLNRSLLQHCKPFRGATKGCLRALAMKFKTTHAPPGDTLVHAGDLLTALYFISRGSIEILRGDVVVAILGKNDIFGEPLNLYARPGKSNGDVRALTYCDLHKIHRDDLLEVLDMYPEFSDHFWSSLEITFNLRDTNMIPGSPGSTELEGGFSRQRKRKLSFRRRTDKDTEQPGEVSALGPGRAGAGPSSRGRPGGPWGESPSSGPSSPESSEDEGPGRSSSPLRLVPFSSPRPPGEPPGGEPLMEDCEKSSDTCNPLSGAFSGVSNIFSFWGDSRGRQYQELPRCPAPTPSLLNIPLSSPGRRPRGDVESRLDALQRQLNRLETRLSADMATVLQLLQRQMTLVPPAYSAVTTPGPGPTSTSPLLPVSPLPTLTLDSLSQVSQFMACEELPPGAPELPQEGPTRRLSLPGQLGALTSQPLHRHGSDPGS

Consider `Cc1n[nH]c(-c2nc(Cc3ccccc3F)c3ccccn23)n1`, for which, in [1], the microsomal CLint (usually the rate of metabolic loss divided by the concentration) is 124 µL/min/mg. Also, the Papp A→B (as a rule, how fast a substance crosses the layer from the apical side) in data set [2] amounted to 10 nm/s. Also, the inhibition (in general, the share of the control response that was lost under treatment) at 3 µM against CYP1A2 is 23%. In addition, in data set [3], the EC10 (usually the point of the concentration-response curve where the effect stands at 10%) was 0.393 µM. Further, the logD (usually the decadic logarithm of the distribution of all forms, ionised or not, between an organic phase and buffer at a given pH) in data set [4] amounted to 3.3.
Compound `Cc1ncc(Cc2nc(-c3nc(C(F)(F)F)n[nH]3)n3ccccc23)cn1` had a microsomal CLint in data set [1] of less than 8 µL/min/mg. Moreover, in data set [5], the concentration for an effect of 20% (EC20) (as a rule, the point of the concentration-response curve where the effect stands at 20%) was 0.245 µM. In addition, the apical-to-basolateral permeability (Papp A→B) in [2] worked out at 270 nm/s. On CYP1A2, this compound registered an inhibition at 3 µM of 5%. In addition, in data set [3], the EC10 came to 0.366 µM. The same compound had a logD in data set [4] of 2.1.
In [1], `Cc1ncc(Cc2nc(-c3nc(C(F)(F)F)n[nH]3)n3cccc(F)c23)cn1` displayed a microsomal CLint of less than 8 µL/min/mg. Besides, the EC20 in data set [5] amounted to 0.073 µM. Besides, in data set [2], the Papp A→B came to 230 nm/s. This compound returned an inhibition at 3 µM at CYP1A2 of 15%. Moreover, the log distribution coefficient (logD) in [4] worked out at 2.
The compound `Fc1ccccc1Cc1nc(-c2ncn[nH]2)n2ccccc12` yielded a microsomal CLint in data set [1] of 175 µL/min/mg. In addition, the Papp A→B in data set [2] is 80 nm/s. At CYP1A2, the inhibition at 3 µM was 39%. For the same compound, the 10% effect concentration (EC10) in [3] was determined as 2.8 µM. In data set [4], this compound had a logD of 3.3.
Turning to `Fc1ccccc1Cc1nc(-c2nc(C(F)(F)F)n[nH]2)c2ccccn12`, the microsomal CLint in [1] amounted to 20 µL/min/mg. Further, the EC20 in [5] came out at 1.07 µM. The apparent permeability from apical to basolateral (Papp A→B) in [2] turned out to be 170 nm/s. Testing at 3 µM at CYP1A2 gave an inhibition of 66%. For the same compound, the 10% effect concentration (EC10) in data set [3] was found to be 0.658 µM. This compound showed a logD in [4] of 3.9.
With `Fc1ccccc1Cc1nc(-c2nc(C(F)(F)C(F)(F)F)n[nH]2)n2ccccc12`, the microsomal CLint in data set [1] was determined as 92 µL/min/mg. The Papp A→B in data set [2] was 30 nm/s. Moreover, the inhibition at 3 µM at CYP1A2 worked out at 31%. The EC10 in data set [3] worked out at 1.17 µM. Moreover, in [4], the logD worked out at 4.2.
Regarding `Fc1ccccc1Cc1nc(-c2nc(C(F)(F)F)n[nH]2)n2cccnc12`, in data set [1], the microsomal CLint turned out to be 17 µL/min/mg. Moreover, the EC20 in [5] was found to be 0.221 µM. Further, the Papp A→B in [2] amounted to 280 nm/s. The same compound came in with an inhibition at 3 µM against CYP1A2 of 17%. In addition, the 10% effect concentration (EC10) in data set [3] stood at 0.724 µM. For the same compound, in data set [4], the logD is 2.5.
For `Cc1ncc(Cn2nc(-c3nc(C(F)(F)F)n[nH]3)c3cccnc32)cn1`, the microsomal CLint in data set [1] was less than 7 µL/min/mg. Moreover, the EC20 in data set [5] came to 0.058 µM. Also, at CYP1A2, the inhibition at 3 µM was less than 5%. The apparent permeability (Papp) – broadly, the rate of passage across a membrane or cell layer, normalised by area and donor concentration – in [6] came out at 270 nm/s.
As to `Fc1ccccc1Cc1nc(-c2nc(C(F)F)n[nH]2)n2ccccc12`, the microsomal CLint in data set [1] turned out to be 62 µL/min/mg. In addition, the Papp A→B in [2] was determined as 2 nm/s. Further, the inhibition at 3 µM against CYP1A2 was found to be 49%. Further, the EC10 in data set [3] stood at 0.507 µM. Moreover, the logD in data set [4] amounted to 3.8.
For `NC(=O)c1n[nH]c(-c2nc(Cc3ccccc3F)c3ccccn23)n1`, in that order: less than 8 µL/min/mg, 130 nm/s, 16%, 2.81 µM and 2.8.
In the case of `Nc1nc(-c2nn(Cc3ccccc3F)c3ncccc23)nc(N)c1N1CCOCC1`, the EC20 in data set [5] worked out at 0.011 µM. For the same compound, the EC10 in data set [3] is 0.044 µM. This compound also returned a logD in data set [4] of 3.1. Besides, the half-maximal inhibitory concentration (IC50) – broadly, the concentration that gives 50% inhibition – in data set [7] was 0.011 µM.
`Fc1ccccc1Cn1nc(-c2nc(C(F)(F)F)n[nH]2)c2cccnc21` came in with a microsomal CLint in [1] of less than 11 µL/min/mg. For the same compound, the bioavailability (as a rule, the share of a dose that reaches the circulation, judged against a reference dose that is usually intravenous) in data set [8] is 66%. Moreover, the half-life (usually how long it takes for the measured level to halve) in data set [9] was 4.7 h. Also, the 20% effect concentration (EC20) in data set [5] was 0.022 µM. Besides, the Vd in data set [10] turned out to be 3.1 L/kg. Moreover, the Papp A→B in data set [2] stood at 200 nm/s. On CYP1A2, this compound gave an inhibition at 3 µM of 20%. Further, in data set [3], the EC10 was found to be 0.06 µM. Also, the pH-dependent lipophilicity (logD) in data set [4] came out at 3.2. In data set [11], the IC50 worked out at 0.033 µM. For the same compound, the clearance – broadly, a measure of how efficiently the substance is removed, as volume per time – in [12] is 0.48 L/h/kg.
Turning to `Fc1ccccc1Cc1nc(-c2nc(C(F)(F)F)n[nH]2)n2ccccc12`, the microsomal CLint in [1] was 72 µL/min/mg. Also, the concentration for an effect of 20% (EC20) in data set [5] is 0.281 µM. Further, the Papp A→B in data set [2] was found to be 60 nm/s. At 3 µM the inhibition against CYP1A2 was 57%. Besides, the EC10 in data set [3] was found to be 0.47 µM. In addition, the logD in data set [4] was found to be 3.8. Also, the IC50 in data set [7] came out at 0.04 µM.
`Fc1ccccc1Cc1nc(-c2nc(C(F)(F)F)n[nH]2)c2cccnn12`: the EC10 in [3] was 0.224 µM.
As to `FC(F)(F)c1n[nH]c(-c2nc(Cc3cncnc3)c3ccccn23)n1`, the figures for the microsomal CLint in data set [1] and in [13] were less than 7 µL/min/mg and less than 16 µL/min/mg, respectively. The bioavailability in [8] is 61%. Also, the half-life in data set [9] is 4.1 h. In addition, the 20% effect concentration (EC20) in [5] was found to be 0.08 µM. Besides, in data set [10], the Vd is 3.7 L/kg. In addition, the Papp A→B in data set [2] stood at 190 nm/s. For the same compound, the inhibition at 3 µM at CYP1A2 turned out to be 82%. In addition, in data set [3], the concentration for an effect of 10% (EC10) amounted to 0.21 µM. In [14], the INH is greater than 10 µM. The compound also yielded a logD in data set [4] of 1.8. Also, in data set [7], the IC50 turned out to be 0.06 µM. Also, in data set [12], the clearance amounted to 0.594 L/h/kg.
On to `CS(=O)(=O)c1n[nH]c(-c2nc(Cc3ccccc3F)c3ccccn23)n1`, for which, in [1], the microsomal CLint is 14 µL/min/mg. Besides, at CYP1A2, the inhibition at 3 µM is 3%. In addition, the EC10 in data set [3] was 1.34 µM. The compound further had a log distribution coefficient (logD) in data set [4] of 1.2.
`OCc1ccc(-c2nn(Cc3ccccc3)c3ccccc23)o1` displayed a microsomal CLint in data set [1] of 212 µL/min/mg. For the same compound, the Papp A→B in data set [2] was determined as 60 nm/s. This compound also gave an inhibition at 3 µM at CYP1A2 of 69%. In addition, the EC10 in data set [3] is 3.36 µM. The same compound came in with a logD in [4] of 3.7.
As for `Fc1ccccc1Cc1nc(-c2nc(Cc3ccccc3)n[nH]2)n2ccccc12`, the EC20 in data set [5] came out at 0.554 µM. The Papp A→B in [2] amounted to 5 nm/s. At CYP1A2, this compound displayed an inhibition at 3 µM of 29%. Further, the EC10 in data set [3] was found to be 0.84 µM.

Values taken from ChEMBL document CHEMBL1914314, “Acidic triazoles as soluble guanylate cyclase stimulators” (Bioorg Med Chem Lett, 2011).
